Data from ChEMBL document CHEMBL4007432, “Discovery and characterization of novel CYP1B1 inhibitors based on heterocyclic chalcones: Overcoming cisplatin resistance in CYP1B1-overexpressing lines” (Eur J Med Chem, 2017).

Tests used:
Cytochrome P450 1A1 = molecular target: T1, Cytochrome P450 1A1 (Homo sapiens, UniProt P04798); assay: Inhibition of human liver CYP1A1 expressed in Saccharomyces cerevisiae YY7 microsomal membranes using 7-ethoxyresorufin as substrate after 10 mins by fluorescence assay; type: ADME, Microsomal Membrane
T1 sequence (P04798 whole entry): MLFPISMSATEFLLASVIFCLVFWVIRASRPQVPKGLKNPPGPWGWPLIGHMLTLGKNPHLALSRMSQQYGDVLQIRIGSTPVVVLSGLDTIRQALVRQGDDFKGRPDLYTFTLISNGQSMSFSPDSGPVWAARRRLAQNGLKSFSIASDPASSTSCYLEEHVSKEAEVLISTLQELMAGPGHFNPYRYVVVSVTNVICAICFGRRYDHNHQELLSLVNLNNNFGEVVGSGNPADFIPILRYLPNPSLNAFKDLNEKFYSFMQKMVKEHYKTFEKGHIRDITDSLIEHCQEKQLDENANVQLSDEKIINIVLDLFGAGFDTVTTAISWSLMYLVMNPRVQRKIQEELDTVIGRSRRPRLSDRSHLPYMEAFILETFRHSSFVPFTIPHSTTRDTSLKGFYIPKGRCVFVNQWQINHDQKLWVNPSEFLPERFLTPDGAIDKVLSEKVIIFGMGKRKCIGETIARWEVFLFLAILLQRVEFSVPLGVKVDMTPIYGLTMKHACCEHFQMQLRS
How it was run: (§1)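 Yeast microsomes (YY7 strain carrying human reductase) held 0.5 pmol CYP with an NADP+/glucose-6-phosphate/G6PDH regenerating system in KPi. Fluorogenic substrate per isoform: 7-ER, CEC, EOMCC or DBF. Six serial 1:20 dilutions were tested, DMSO ≤0.5%. Reactions ran 10 min at 37 °C and were stopped with Tris-acetonitrile. Endpoint fluorescence (530/590 nm for resorufin) was fitted by 4-parameter sigmoid. Triplicate, ≥3 experiments.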

Cytochrome P450 2C9 = Cytochrome P450 2C9 (Homo sapiens, UniProt P11712); assay: Inhibition of human liver CYP2C9 expressed in Saccharomyces cerevisiae YY7 microsomal membranes using DBF as substrate after 10 mins by fluorescence assay; type: ADME, Microsomal Membrane
Cytochrome P450 2C9, sequence (P11712 whole entry): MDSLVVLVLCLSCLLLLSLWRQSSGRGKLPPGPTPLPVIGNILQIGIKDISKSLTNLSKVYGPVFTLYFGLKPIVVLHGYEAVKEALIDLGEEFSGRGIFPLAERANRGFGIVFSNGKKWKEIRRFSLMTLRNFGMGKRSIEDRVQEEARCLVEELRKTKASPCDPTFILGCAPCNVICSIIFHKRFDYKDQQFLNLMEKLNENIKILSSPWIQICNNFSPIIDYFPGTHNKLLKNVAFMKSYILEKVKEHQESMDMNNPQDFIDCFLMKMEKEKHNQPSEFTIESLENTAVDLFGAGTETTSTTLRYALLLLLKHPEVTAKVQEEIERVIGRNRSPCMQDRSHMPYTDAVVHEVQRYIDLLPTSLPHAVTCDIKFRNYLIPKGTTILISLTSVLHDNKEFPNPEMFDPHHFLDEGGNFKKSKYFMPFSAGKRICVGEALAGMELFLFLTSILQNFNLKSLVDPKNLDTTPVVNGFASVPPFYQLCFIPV

Cytochrome P450 1B1 [1] = molecular target: T2, Cytochrome P450 1B1 (Homo sapiens, UniProt Q16678); assay: Inhibition of human liver CYP1B1 expressed in Saccharomyces cerevisiae YY7 microsomal membranes using 7-ethoxyresorufin as substrate after 10 mins by fluorescence assay; how it was run: as §1
T2 sequence (Q16678 whole entry): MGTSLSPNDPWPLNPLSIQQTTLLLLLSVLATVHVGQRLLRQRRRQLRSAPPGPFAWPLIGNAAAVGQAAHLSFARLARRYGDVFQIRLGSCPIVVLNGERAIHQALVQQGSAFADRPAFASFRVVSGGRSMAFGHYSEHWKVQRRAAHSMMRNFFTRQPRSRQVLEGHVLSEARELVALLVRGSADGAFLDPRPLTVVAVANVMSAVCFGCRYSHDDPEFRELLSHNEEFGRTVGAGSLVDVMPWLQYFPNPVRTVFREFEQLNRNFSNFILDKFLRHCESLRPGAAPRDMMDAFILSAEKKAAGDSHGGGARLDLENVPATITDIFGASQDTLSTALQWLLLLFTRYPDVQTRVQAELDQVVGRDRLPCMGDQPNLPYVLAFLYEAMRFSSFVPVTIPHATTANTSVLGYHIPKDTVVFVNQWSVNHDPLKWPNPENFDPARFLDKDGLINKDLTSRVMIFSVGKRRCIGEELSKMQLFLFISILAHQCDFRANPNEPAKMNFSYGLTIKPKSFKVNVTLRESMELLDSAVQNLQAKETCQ

Cytochrome P450 1A2 = molecular target: T3, Cytochrome P450 1A2 (Homo sapiens, UniProt P05177); assay: Inhibition of human liver CYP1A2 expressed in Saccharomyces cerevisiae YY7 microsomal membranes using CEC as substrate after 10 mins by fluorescence assay; type: ADME, Microsomal Membrane; how it was run: as §1
T3 sequence (P05177 whole entry): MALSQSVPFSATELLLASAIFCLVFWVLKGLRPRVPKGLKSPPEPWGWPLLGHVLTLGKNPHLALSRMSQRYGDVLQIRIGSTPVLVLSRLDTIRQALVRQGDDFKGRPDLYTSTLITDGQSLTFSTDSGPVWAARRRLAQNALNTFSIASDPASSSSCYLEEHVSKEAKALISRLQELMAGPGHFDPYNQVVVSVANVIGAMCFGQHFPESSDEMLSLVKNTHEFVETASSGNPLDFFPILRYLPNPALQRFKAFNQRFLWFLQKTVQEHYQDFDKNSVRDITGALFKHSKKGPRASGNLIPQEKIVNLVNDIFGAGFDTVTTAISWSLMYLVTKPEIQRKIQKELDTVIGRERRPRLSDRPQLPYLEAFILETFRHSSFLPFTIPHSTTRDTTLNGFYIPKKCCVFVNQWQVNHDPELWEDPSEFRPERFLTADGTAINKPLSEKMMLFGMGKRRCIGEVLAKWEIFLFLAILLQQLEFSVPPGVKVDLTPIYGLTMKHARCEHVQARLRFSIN

Cytochrome P450 3A4 = Cytochrome P450 3A4 (Homo sapiens, UniProt P08684); assay: Inhibition of human liver CYP3A4 expressed in Saccharomyces cerevisiae YY7 microsomal membranes using DBF as substrate after 10 mins by fluorescence assay; type: ADME, Microsomal Membrane
Cytochrome P450 3A4, sequence (P08684 whole entry): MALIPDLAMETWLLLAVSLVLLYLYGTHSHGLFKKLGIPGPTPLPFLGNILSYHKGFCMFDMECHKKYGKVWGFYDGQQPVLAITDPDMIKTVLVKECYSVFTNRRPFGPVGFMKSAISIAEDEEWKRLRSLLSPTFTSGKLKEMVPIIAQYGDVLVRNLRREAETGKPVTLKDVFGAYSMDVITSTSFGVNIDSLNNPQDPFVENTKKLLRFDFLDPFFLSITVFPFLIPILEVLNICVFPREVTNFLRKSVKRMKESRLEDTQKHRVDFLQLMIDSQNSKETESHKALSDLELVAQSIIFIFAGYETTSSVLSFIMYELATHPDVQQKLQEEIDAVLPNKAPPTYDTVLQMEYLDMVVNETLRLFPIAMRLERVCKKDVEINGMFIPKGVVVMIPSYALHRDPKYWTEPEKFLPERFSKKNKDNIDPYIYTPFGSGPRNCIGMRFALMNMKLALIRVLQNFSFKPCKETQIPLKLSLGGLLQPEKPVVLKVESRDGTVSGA

Cytochrome P450 2C19 = Cytochrome P450 2C19 (Homo sapiens, UniProt P33261); assay: Inhibition of human liver CYP2C19 expressed in Saccharomyces cerevisiae YY7 microsomal membranes using DBF as substrate after 10 mins by fluorescence assay; type: ADME, Microsomal Membrane
Cytochrome P450 2C19, sequence (P33261 whole entry): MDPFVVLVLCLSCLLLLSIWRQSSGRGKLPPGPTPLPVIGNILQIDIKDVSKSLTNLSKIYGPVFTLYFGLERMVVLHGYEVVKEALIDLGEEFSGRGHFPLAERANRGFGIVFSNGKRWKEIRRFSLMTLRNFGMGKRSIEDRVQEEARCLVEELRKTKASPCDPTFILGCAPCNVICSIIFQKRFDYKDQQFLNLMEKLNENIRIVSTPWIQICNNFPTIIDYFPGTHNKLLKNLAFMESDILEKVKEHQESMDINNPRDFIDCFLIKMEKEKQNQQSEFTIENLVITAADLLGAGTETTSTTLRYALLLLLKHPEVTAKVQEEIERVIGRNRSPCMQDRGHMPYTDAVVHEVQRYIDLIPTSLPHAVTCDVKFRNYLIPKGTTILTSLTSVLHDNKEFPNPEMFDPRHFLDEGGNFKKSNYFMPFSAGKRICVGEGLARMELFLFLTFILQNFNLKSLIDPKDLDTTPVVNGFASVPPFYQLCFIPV

Cytochrome P450 2D6 = Cytochrome P450 2D6 (Homo sapiens, UniProt P10635); assay: Inhibition of human liver CYP2D6 expressed in Saccharomyces cerevisiae YY7 microsomal membranes using EOMCC as substrate after 10 mins by fluorescence assay; type: ADME, Microsomal Membrane; how it was run: as §1
Cytochrome P450 2D6, sequence (P10635 whole entry): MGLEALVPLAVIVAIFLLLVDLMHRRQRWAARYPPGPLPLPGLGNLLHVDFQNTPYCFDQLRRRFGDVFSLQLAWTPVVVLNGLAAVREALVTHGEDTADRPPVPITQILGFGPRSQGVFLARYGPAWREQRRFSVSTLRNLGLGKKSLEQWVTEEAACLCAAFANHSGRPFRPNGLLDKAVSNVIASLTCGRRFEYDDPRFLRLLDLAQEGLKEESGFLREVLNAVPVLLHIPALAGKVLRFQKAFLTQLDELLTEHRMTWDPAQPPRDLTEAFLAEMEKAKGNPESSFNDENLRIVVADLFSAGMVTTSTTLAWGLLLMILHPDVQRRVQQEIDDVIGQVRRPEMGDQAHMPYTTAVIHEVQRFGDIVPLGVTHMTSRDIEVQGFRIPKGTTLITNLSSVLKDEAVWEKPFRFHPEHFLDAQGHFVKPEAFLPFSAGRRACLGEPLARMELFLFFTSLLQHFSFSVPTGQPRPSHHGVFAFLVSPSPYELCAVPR

Cytochrome P450 1B1 [2] = molecular target: T2, Cytochrome P450 1B1; assay: Inhibition of human liver CYP1B1 expressed in Saccharomyces cerevisiae YY7 microsomal membranes at 5 to 10 uM using 7-ethoxyresorufin as substrate after 10 mins by fluorescence assay
How it was run: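 Single-concentration screen on CYP1B1 yeast microsomes at 5 µM (10 µM per methods), with 7-ER under the regenerating-system endpoint format: 10 min at 37 °C. Percentage inhibition versus a DMSO control; each compound tested twice.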

Structure (SMILES) | IC50 (Cytochrome P450 1A1) [µM] | IC50 (Cytochrome P450 2C9) [µM] | IC50 (Cytochrome P450 1B1 [1]) [µM] | IC50 (Cytochrome P450 1A2) [µM] | IC50 (Cytochrome P450 3A4) [µM] | IC50 (Cytochrome P450 2C19) [µM] | IC50 (Cytochrome P450 2D6) [µM] | inhibition (INH) (Cytochrome P450 1B1 [2])
O=C(/C=C/c1ccc2c(c1)OCO2)c1cccnc1 | 1.5 | > 20 | 0.029 | 1.5 | 12 | > 20 | 14 | Active
O=C(/C=C/c1cccc(O)c1)c1cccnc1 | 25 | – | 0.466 | 2.9 | – | – | – | Active
COc1ccc(C(=O)/C=C/c2cccnc2)cc1OC | 3.1 | – | 0.176 | 0.705 | – | – | – | Active
COc1ccc(/C=C/C(=O)c2cccnc2)c(OC)c1OC | 0.297 | > 20 | 0.031 | 0.168 | 11.8 | > 20 | 8.8 | Active
O=C(/C=C/c1cccnc1)c1ccc2ccccc2c1 | 0.349 | > 20 | 0.015 | 0.636 | 28 | > 20 | 4.4 | Active
COc1ccc(/C=C/C(=O)c2cccnc2)cc1OC | 1.4 | > 20 | 0.019 | 0.258 | 53 | > 20 | 1.1 | Active
O=C(/C=C/c1cccnc1)c1cccc(Cl)c1 | 3.4 | > 20 | 0.059 | 0.238 | 12.5 | > 20 | 10.6 | Active
O=C(/C=C/c1ccc(Cl)c(Cl)c1)c1cccnc1 | 2 | > 20 | 0.096 | 0.624 | 15 | > 20 | 10.2 | Active
O=C(/C=C/c1cccnc1)c1ccc2ccc3cccc4ccc1c2c34 | 2.2 | – | 0.162 | 2.1 | – | – | – | Active
O=C(/C=C/c1cccnc1)c1cccc2ccccc12 | 0.958 | > 20 | 0.023 | 0.214 | 6 | > 20 | 1.3 | Active
COc1ccccc1/C=C/C(=O)c1cccnc1 | 4.7 | > 20 | 0.015 | 0.22 | 1.52 | > 20 | 1.74 | Active
COc1ccc(C(=O)/C=C/c2cccnc2)cc1 | 3.6 | – | 0.525 | 2.4 | – | – | – | Active
COc1cc(/C=C/C(=O)c2cccnc2)cc(OC)c1OC | 0.288 | – | 0.349 | 0.515 | – | – | – | Active
O=C(/C=C/c1cccnc1)c1ccc2ccc3ccccc3c2c1 | 0.122 | > 20 | 0.048 | 1 | 26 | > 20 | 12 | Active
O=C(/C=C/c1ccncc1)c1ccc2ccccc2c1 | 0.907 | – | 0.187 | 0.3 | – | – | – | Active
O=C(/C=C/c1cccnc1)c1cccc(Br)c1 | 2.6 | > 20 | 0.064 | 0.162 | 14 | > 20 | 8 | Active
O=C(/C=C/c1ccccc1)c1cccnc1 | 31.8 | > 20 | 0.077 | 4.7 | 11.1 | > 20 | 8.2 | Active
COc1ccc(/C=C/C(=O)c2cccnc2)cc1O | 2.6 | – | 0.112 | 1.7 | – | – | – | Active
COc1cc(OC)cc(C(=O)/C=C/c2cccnc2)c1 | 0.879 | – | 0.106 | 0.306 | – | – | – | Active
COc1cccc(C(=O)/C=C/c2cccnc2)c1 | 3.5 | – | 0.13 | 0.48 | – | – | – | Active
O=C(/C=C/c1ccc(F)c(F)c1)c1cccnc1 | 11.8 | – | 0.12 | 0.86 | – | – | – | Active
O=C(/C=C/c1cccnc1)c1cc2ccccc2c2ccccc12 | 0.058 | – | 0.133 | 0.669 | – | – | – | Active
COc1cccc(/C=C/C(=O)c2cccnc2)c1 | 10.5 | > 20 | 0.032 | 0.752 | 1.28 | > 20 | 1 | Active
O=C(/C=C/c1cccnc1)c1ccc(-c2ccccc2)cc1 | 17 | – | 0.189 | 2.3 | – | – | – | Active
COc1ccc(C(=O)/C=C/c2cccnc2)c(OC)c1 | 1.5 | > 20 | 0.093 | 0.432 | 11 | > 20 | 7.7 | Active
COc1ccc(C(=O)/C=C/c2cccnc2)c(OC)c1OC | 5.3 | – | 0.137 | 0.176 | – | – | – | Active
